The values below come from ChEMBL document CHEMBL1157285, “Antimalarial compounds from Grewia bilamellata” (J Nat Prod, 2006).

Where only a bound is given, the exact number is not on record here.

The nature of data set [1]: Selectivity index, ratio of ED50 for human KB cells to IC50 for Plasmodium falciparum W2. It counts as functional. In a few lines:
(§1)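 Selectivity index computed as ED50 in KB cells (SRB survival assay) divided by IC50 against the P. falciparum clone from [3H]hypoxanthine incorporation, both fitted by nonlinear regression.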

The subject of data set [2] is Plasmodium falciparum. The data set can be described thus: Antimalarial activity against Plasmodium falciparum D6 by [3H]hypoxanthine uptake. It is filed as functional, organism-based. In a few lines:
(§2)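 Cultured P. falciparum clones tested, parasite-specific [3H]hypoxanthine incorporation measured; zero-drug wells set as 100% incorporation. IC50 (50% inhibition of incorporation) fitted by nonlinear regression; pure compounds with IC50 < 10 µg/mL counted as active. Extract values expressed in µg/mL.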

Data set [3] is described as follows: Cytotoxicity against human KB cells by SRB assay. The following applies: read-out: ED50 (the source's name). It counts as cell-based. In a few lines:
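Human oral epidermoid carcinoma KB cells stained with sulforhodamine B; ED50 from nonlinear regression of percent survival against compound concentration. ED50 of 50 µM or above taken as noncytotoxic; extract values in µg/mL.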

The nature of data set [4]: Selectivity index, ratio of ED50 for human KB cells to IC50 for Plasmodium falciparum D6. It counts as functional. In a few lines: as §1
Data set [5] relates to Plasmodium falciparum. Briefly: Antimalarial activity against Plasmodium falciparum W2 by [3H]hypoxanthine uptake. It is filed as functional, organism-based. Summed up: as §2

With `COc1cc([C@@H]2Oc3cc(/C=C/CO)cc(OC)c3O[C@H]2CO)cc(OC)c1O` [NITIDANIN], the results for the “Selectivity Index” value in data set [1] and in data set [4] were more than 5.4 and more than 4.6, respectively. Besides, the IC50 was 21.2 µM in data set [2] and 18.4 µM in data set [5]. Further, the CC50 in data set [3] is more than 99 µM.
Regarding `CC1(C)CC[C@]2(C(=O)O)CC[C@]3(C)C(=CC[C@@H]4[C@@]5(C)C[C@@H](O)[C@H](O)C(C)(C)[C@@H]5CC[C@]43C)[C@@H]2C1` [MASLINIC ACID], the “Selectivity Index” value in data set [1] was 5.9; in data set [4], 2.4. Moreover, the IC50 in data set [2] was 21.1 µM; in data set [5], 8.6 µM. The CC50 in data set [3] was 51.5 µM.
`CCN(CC)CCCC(C)Nc1ccnc2cc(Cl)ccc12` (stereo unspecified) [CHLOROQUINE]: the CC50 in data set [3] was 30.8 µM.
As to `COc1cc([C@@H]2Oc3cc4ccc(=O)oc4cc3O[C@H]2CO)cc(O)c1O` [GREWIN], the “Selectivity Index” value is more than 19.7 in data set [1] and more than 9.6 in data set [4]. Also, the concentration for half-maximal inhibition (IC50) in data set [2] came out at 11.2 µM; in data set [5], 5.5 µM. In data set [3], the CC50 was more than 108 µM.
Take `COC1=CC(=O)C=C(OC)C1(O)CC(C)=O`: the “Selectivity Index” value in data set [1] came to 7.3; in data set [4], 4. Further, the IC50 in data set [2] amounted to 42.2 µM; in data set [5], 23 µM. Further, the CC50 in data set [3] worked out at 169 µM.
In the case of `CC(C)(O)[C@@H]1CC[C@]2(C)CC[C@]3(C)[C@H](CC[C@@H]4[C@@]5(C)CC[C@@H](O)C(C)(C)[C@@H]5CC[C@]43C)[C@@H]12`, the “Selectivity Index” value in data set [1] was more than 4.7; in data set [4] it was more than 4.5. Further, the figures for the IC50 in data set [2] and in data set [5] were 19.8 µM and 19.1 µM, respectively. Further, the CC50 in data set [3] is more than 90 µM.
